Laboratory results taken from ChEMBL document CHEMBL4261631, “Synthetic thiosemicarbazones as a new class of Mycobacterium tuberculosis protein tyrosine phosphatase A inhibitors” (Bioorg Med Chem, 2018).

Each compound was assayed against T1, Low molecular weight protein-tyrosine phosphatase A (Mycobacterium tuberculosis) (UniProt P9WIA1) (assay: Inhibition of recombinant Mycobacterium tuberculosis PtpA at 25 uM using p-nitrophenyl phosphate as substrate preincubated for 10 mins followed by substrate addition and measured every minute for 10 mins by UV-VIS spectrophotometric analysis).
T1 sequence (whole entry): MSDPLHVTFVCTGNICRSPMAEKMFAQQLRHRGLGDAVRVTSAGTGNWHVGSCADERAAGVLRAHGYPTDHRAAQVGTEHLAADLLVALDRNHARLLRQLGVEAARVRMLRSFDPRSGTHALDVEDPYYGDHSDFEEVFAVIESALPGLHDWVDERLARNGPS
How it was run: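 Single-point screen at 25 µM final (from 1 mM DMSO stock, 2.5% DMSO final). 50 nM recombinant Mtb PtpA in 20 mM imidazole pH 7.0, premixed with compound 10 min at 37 °C. Reaction started with 10 mM pNPP. A410 read each min for 10 min at 37 °C. Residual activity from absorbance difference 7 min minus 2 min versus no-inhibitor wells. Triplicate.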

SMILES	inhibition
COc1ccc(NC(=S)N/N=C/c2ccccc2[N+](=O)[O-])cc1	0%
COc1ccc(/C=N/NC(=S)Nc2ccc(C)cc2)cc1OC	6.6%
Cc1ccc(NC(=S)N/N=C/c2cccc3ccccc23)cc1	33.7%
Cc1ccc(NC(=S)N/N=C/c2ccc3ccccc3c2)cc1	29.3%
COc1ccc(NC(=S)N/N=C/c2ccc(OC)c(OC)c2)cc1	0%
COc1ccc(NC(=S)N/N=C/c2ccc(O)c(OC)c2)cc1	6.6%
COc1ccc(NC(=S)N/N=C/c2ccc(C)cc2)cc1	0%
S=C(N/N=C/c1cccc2ccccc12)Nc1cccc2ccccc12	10.3%
COc1cc(/C=N/NC(=S)Nc2cccc3ccccc23)ccc1O	0%
COc1ccc(NC(=S)N/N=C/c2ccc(N(C)C)cc2)cc1	3.9%
COc1ccc(OC)c(/C=N/NC(=S)Nc2cccc3ccccc23)c1	44.2%
O=[N+]([O-])c1ccccc1/C=N/NC(=S)Nc1cccc2ccccc12	52.4%
COc1ccc(NC(=S)N/N=C/c2ccc3c(c2)OCO3)cc1	0%
CN(C)c1ccc(/C=N/NC(=S)Nc2cccc3ccccc23)cc1	51.6%
COc1ccc(NC(=S)N/N=C/c2ccc3ccccc3c2)cc1	23.7%
COc1ccc(NC(=S)N/N=C/c2ccc([N+](=O)[O-])cc2)cc1	64.4%
Cc1ccc(NC(=S)N/N=C/c2ccc(Cl)cc2)cc1	4.9%
S=C(N/N=C/c1ccc(Cl)c(Cl)c1)Nc1cccc2ccccc12	83.7%
COc1ccc(/C=N/NC(=S)Nc2cccc3ccccc23)cc1	22.6%
COc1ccc(/C=N/NC(=S)Nc2ccc(OC)cc2)cc1	0%
COc1ccc(/C=N/NC(=S)Nc2ccc(C)cc2)cc1	8.9%
COc1ccc(NC(=S)N/N=C/c2ccc(Cl)c(Cl)c2)cc1	21.4%
COc1ccc(/C=N/NC(=S)Nc2cccc3ccccc23)cc1OC	64.5%

SMILES	inhibition
COc1ccc(NC(=S)N/N=C/c2ccc(-c3ccccc3)cc2)cc1	41.2%
Cc1ccc(/C=N/NC(=S)Nc2ccc(C)cc2)cc1	0.7%
COc1ccc(NC(=S)N/N=C/c2cccc3ccccc23)cc1	22.7%
S=C(N/N=C/c1ccccc1)Nc1cccc2ccccc12	58.1%
COc1ccc(NC(=S)N/N=C/c2ccccc2)cc1	0%
COc1cc(/C=N/NC(=S)Nc2ccc(C)cc2)ccc1O	8.8%
Cc1ccc(NC(=S)N/N=C/c2ccc(-c3ccccc3)cc2)cc1	26.3%
COc1ccc(OC)c(/C=N/NC(=S)Nc2ccc(C)cc2)c1	2.8%
S=C(N/N=C/c1ccc2ccccc2c1)Nc1cccc2ccccc12	67.7%
Cc1ccc(NC(=S)N/N=C/c2ccc3c(c2)OCO3)cc1	25.9%
Cc1ccc(NC(=S)N/N=C/c2ccccc2)cc1	16.6%
COc1ccc(NC(=S)N/N=C/c2ccc(Cl)cc2)cc1	1%
COc1cc(/C=N/NC(=S)Nc2cccc3ccccc23)cc(OC)c1OC	0%
S=C(N/N=C/c1ccc2c(c1)OCO2)Nc1cccc2ccccc12	62.6%
Cc1ccc(NC(=S)N/N=C/c2ccc(N(C)C)cc2)cc1	35.4%
Cc1ccc(NC(=S)N/N=C/c2ccc(Cl)c(Cl)c2)cc1	23.4%
Cc1ccc(NC(=S)N/N=C/c2ccc([N+](=O)[O-])cc2)cc1	37.2%
S=C(N/N=C/c1ccc(Cl)cc1)Nc1cccc2ccccc12	0%
COc1ccc(NC(=S)N/N=C/c2cc(OC)c(OC)c(OC)c2)cc1	0%
COc1cc(/C=N/NC(=S)Nc2ccc(C)cc2)cc(OC)c1OC	0%
COc1ccc(NC(=S)N/N=C/c2cc(OC)ccc2OC)cc1	0%
Cc1ccc(NC(=S)N/N=C/c2ccccc2[N+](=O)[O-])cc1	21.6%

The compounds below were run against T2, Low molecular weight protein-tyrosine phosphatase A (Mycobacterium tuberculosis, UniProt P9WIA1) (assay: Inhibition of recombinant Mycobacterium tuberculosis PtpA using p-nitrophenyl phosphate as substrate preincubated for 10 mins followed by substrate addition and measured every minute for 10 mins by UV-VIS spectrophotometric analysis).
T2 sequence (P9WIA1 whole entry): T1 sequence (whole entry)
How it was run: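 Recombinant Mtb PtpA at 50 nM in 20 mM imidazole pH 7.0, premixed with inhibitor (0.5–50 µM, DMSO ≤4% v/v) 10 min at 37 °C. Started with 10 mM pNPP. A410 read each min for 10 min at 37 °C. Residual activity from 7 min minus 2 min absorbance versus no-inhibitor wells. IC50 by linear regression of % inhibition versus concentration. Triplicate, mean ± SD of three experiments.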

SMILES	IC50
COc1ccc(NC(=S)N/N=C/c2ccc([N+](=O)[O-])cc2)cc1	15.1 µM
S=C(N/N=C/c1ccc(Cl)c(Cl)c1)Nc1cccc2ccccc12	13.4 µM
COc1ccc(/C=N/NC(=S)Nc2cccc3ccccc23)cc1OC	18.2 µM
S=C(N/N=C/c1ccc2ccccc2c1)Nc1cccc2ccccc12	23.7 µM
S=C(N/N=C/c1ccc2c(c1)OCO2)Nc1cccc2ccccc12	17.8 µM
